Compound activity from PubChem.
Most compounds without a hit are left out; they make up all but 1.8% or so of the library.
MC4R antag cAMP: human MC4R antagonism in cAMP assay. P32245. MC4R-expressing cells, MTII-stimulated cAMP, LANCE TR-FRET. inhibition, % at 6.5 µM. 360,000 compounds, 0.48% hits;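 active = inhibition above its plate's cutoff, the mean of tested wells on that plate plus 3 SD, cut at about 29% in these data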
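Test system: U2OS cells stably expressing human melanocortin 4 receptor (MC4R); also added: Melanotan II challenge; compound: 6.5 µM single dose; timing: 30-min compound preincubation, 1-h Melanotan II challenge, 1-h detection, room temperature; signal: Eu-cAMP/anti-cAMP TR-FRET, emission 671 nm; repeats: one well per compound, no replicates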
AI-2 QS modul: modulates the Vibrio harveyi AI-2 quorum sensing system; Vibrio harveyi JMH597 AI-2 luminescence/OD600 ratio, 9 h; active compounds read low; strain lacks LuxN and CqsS sensors; 0 = neutral-control median; activity change, % at 7.5 µM; 300,000 compounds, 0.4% hits; AID 2094; in the data active = activity change below about -75%, passing the limit was not always enough;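 note: luminescence divided by OD600 gain over 9 h not by final OD600 alone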
MC4R ag barr: human MC4R agonism via beta-arrestin; P32245; 360,000 compounds, 0.98% hits; activation, % at 8.9 µM; U2OS MC4R beta-arrestin complementation, luminescence; percent of melanotan II response, DMSO zero;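 active = activation above a per-plate cutoff, the mean activation of sample wells on that plate plus 3 SD, cut at about 8% in these data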
NTR1 ag: NTR1 (human) agonism. activation, % at 20 µM. NTR1-U2OS beta-arrestin-GFP spot imaging, agonist mode. AID 493036. 330,000 compounds, 0.17% hits. P30989;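 active = activation at or above 40% of the spot to cytoplasm intensity ratio, with at least 20 cells analyzed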
MC4R barr conf: human MC4R beta-arrestin agonism confirmation | shares compounds with MC4R ag barr | U2OS MC4R beta-arrestin recruitment, luminescence; scaled DMSO 0%, Melanotan II 100% | activation, % at 8.9 µM | 2,400 compounds, 31% hits | AID 602192;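 active = mean activation across replicates above the hit cutoff set in the earlier primary screen, cut at about 8% in these data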
MOR DOR agonist: OPRM1-OPRD1 heterodimer agonism counter-screen | 2,400 compounds, 5.8% hits | activation, % at 9.2 µM | shares compounds with MC4R ag barr | U2OS PathHunter beta-arrestin, beta-gal luminescence; percent of deltorphin B response, DMSO zero;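 active = mean activation across replicates exceeds the hit threshold derived in the earlier primary screen, cut at about 18% in these data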
Target sequence (P35372 whole entry, looked up): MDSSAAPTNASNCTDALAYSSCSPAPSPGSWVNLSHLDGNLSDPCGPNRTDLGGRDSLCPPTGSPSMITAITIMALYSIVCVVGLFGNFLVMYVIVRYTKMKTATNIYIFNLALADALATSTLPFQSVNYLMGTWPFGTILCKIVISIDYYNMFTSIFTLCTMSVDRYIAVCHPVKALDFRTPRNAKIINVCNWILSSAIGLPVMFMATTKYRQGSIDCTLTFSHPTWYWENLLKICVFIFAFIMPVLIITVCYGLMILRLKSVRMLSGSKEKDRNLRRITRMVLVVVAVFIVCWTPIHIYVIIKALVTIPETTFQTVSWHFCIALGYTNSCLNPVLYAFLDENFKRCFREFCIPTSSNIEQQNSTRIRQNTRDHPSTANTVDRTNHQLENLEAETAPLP
Target sequence (P41143 whole entry, looked up): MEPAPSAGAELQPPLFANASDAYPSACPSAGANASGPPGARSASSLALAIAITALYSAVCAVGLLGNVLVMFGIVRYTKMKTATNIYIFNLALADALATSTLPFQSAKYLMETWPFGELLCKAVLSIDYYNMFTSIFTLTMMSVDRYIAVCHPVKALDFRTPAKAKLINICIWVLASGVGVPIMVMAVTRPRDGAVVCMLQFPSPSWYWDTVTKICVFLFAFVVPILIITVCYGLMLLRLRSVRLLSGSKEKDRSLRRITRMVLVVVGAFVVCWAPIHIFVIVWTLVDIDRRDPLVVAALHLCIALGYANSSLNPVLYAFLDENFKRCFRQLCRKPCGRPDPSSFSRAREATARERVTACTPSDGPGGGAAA
Of the large screens only hits and unclear results are named; the others gave an inactive call (follow-up assays come after a bar, where shown).

CC1CCCCN1S(=O)(=O)c1ccc(S(=O)(=O)N2CCN(c3ccccc3)CC2)cc1 (stereo not given)	MC4R ag barr 9.8 | MC4R barr conf 15 | MOR DOR agonist inactive
CC(=O)c1ccc(Oc2ccc(C(=O)c3ccc(C)c(C)c3)cc2[N+](=O)[O-])cc1	none
O=C(NCC1OCCc2ccccc21)c1ccc(NC(=O)c2ccccc2Cl)cc1 (stereo not given)	none
CCC(=O)Nc1sc(C(=O)Nc2ccccc2F)c(C)c1C(=O)OC	none
Cc1cc(-n2c(SCC(=O)NCc3cccs3)nc3n[nH]c(C)c3c2=N)ccc1Cl	MC4R ag barr 13.4 | MC4R barr conf inactive | MOR DOR agonist inactive
Cc1cc(CSc2ccccc2)ccc1NC(=O)c1ccc(Cl)c([N+](=O)[O-])c1	MC4R ag barr 21.6 | MC4R barr conf inactive | MOR DOR agonist inactive
O=[N+]([O-])c1ccc(S(=O)(=O)N2CCN=C2SCc2ccc(F)cc2)cc1	MC4R ag barr 11 | MC4R barr conf inactive | MOR DOR agonist inactive
CCCCN(C=O)c1c(CC)nc2c(OCCOc3ccc(F)cc3)cccn12	none (no result: AI-2 QS modul, NTR1 ag)
Cc1onc(-c2ccccc2)c1C(=O)OCC(=O)Nc1ccc(OC(F)(F)F)cc1	none (no result: AI-2 QS modul)
COCCOc1ccc(C(F)(F)F)cc1NC(=O)COC(=O)Cc1c[nH]c2ccccc12	none (no result: AI-2 QS modul)
O=C(NC(=S)Nc1cccc(NC(=O)c2ccccc2Cl)c1)c1cccs1	MC4R ag barr 14 | MC4R barr conf inactive | MOR DOR agonist inactive
CSc1ccc(CCNC(=O)Cn2ncc3c([nH]c4ccccc43)c2=O)cc1	none
CN(CC(=O)Nc1ccc(F)cc1)C(=O)c1ccc(OCc2ccccc2)cc1	none (no result: AI-2 QS modul)
COc1cc(C(=O)OCC(=O)NCCCc2ccccc2)ccc1OCC(C)C	none
O=C(CCNC(=O)c1ccco1)Nc1ccc(OC(F)F)cc1	none
O=C(O)CCCC(=O)Nc1ccccc1SCCS(=O)(=O)c1ccc(Cl)cc1	none (no result: NTR1 ag)
Cc1cc(S(=O)(=O)N2CCOCC2)ccc1OCC(=O)Nc1ccc(F)c(Cl)c1	MC4R ag barr 16 | MC4R barr conf inactive | MOR DOR agonist inactive
Cc1ccccc1OCC(=O)Nc1ccc2c(c1)C(=O)c1ccccc1C2=O	MC4R ag barr 22 | MC4R barr conf 8.9 | MOR DOR agonist inactive
CCCCCCSc1cc(-c2nc3ccc(C)cn3c2NCc2ccccc2)ccc1OC	none
CN(C)CCNC(=O)c1cccc(-c2cc(NC=O)c3ncc(-c4cccc(C(F)(F)F)c4)n3c2)c1	MC4R ag barr 23 (no result: AI-2 QS modul, NTR1 ag) | MC4R barr conf 29 | MOR DOR agonist inactive
CCOc1cc(/C=C2/C(=N)N3OC(C)=CC3=NC2=O)ccc1OCCOc1ccccc1	MC4R ag barr 14 | MC4R barr conf 9.2 | MOR DOR agonist inactive
C=C1C2(C(=O)Nc3ccc(SC(F)F)cc3)CCC(C2)C1(C)C (stereo not given)	MC4R ag barr 16.6 | MC4R barr conf inactive | MOR DOR agonist inactive
CCN(C(=O)COc1cc(OC)ccc1C(C)=O)C1CCS(=O)(=O)C1 (stereo not given)	none (no result: AI-2 QS modul)
CCOc1cccc2sc(N(CCN(C)C)C(=O)/C=C/c3cccs3)nc12	MC4R ag barr 15 | MC4R barr conf inactive | MOR DOR agonist inactive
CN(C)CCCN(C(=O)/C=C/c1cccs1)c1nc2ccc(F)cc2s1	MC4R ag barr 10 | MC4R barr conf 16 | MOR DOR agonist inactive
O=C(Nc1ccc2nn(-c3ccccc3)nc2c1)c1cccs1	MC4R ag barr 10 | MC4R barr conf inactive | MOR DOR agonist inactive
O=C(Nc1cccc([N+](=O)[O-])c1)c1ccccc1	none
Cc1ccc(NC(=O)COc2coc(CN3CCc4ccccc43)cc2=O)cc1Cl	MC4R ag barr 12.4 | MC4R barr conf inactive | MOR DOR agonist 25.0
COc1ccc(/C=C(/NC(=O)c2ccc(OC)cc2)C(=O)NCCc2c[nH]c3ccccc23)cc1	none
COc1ccccc1C(O)(c1ccccc1)c1ccccc1OC	none (no result: AI-2 QS modul, NTR1 ag)
CCc1cc(=O)oc2c(C)c(OCC(=O)NC3CC(C)(C)NC(C)(C)C3)ccc12	none
COc1ccc2sc(N(CCCN(C)C)C(=O)c3nc4ccccc4s3)nc2c1	MC4R ag barr 12 | MC4R barr conf 8.3 | MOR DOR agonist inactive
O=C(Nc1cc(S(=O)(=O)N2CCCCCC2)ccc1OCC(F)(F)F)c1cnccn1	MC4R ag barr 10 (no result: AI-2 QS modul) | MC4R barr conf inactive | MOR DOR agonist inactive
OC1(c2cccc(C(F)(F)F)c2)CCN(c2ncnc3c2[nH]c2ccc(F)cc23)CC1	MC4R ag barr 9.8 (no result: AI-2 QS modul, NTR1 ag) | MC4R barr conf inactive | MOR DOR agonist inactive
Cc1[nH]n(-c2ccccc2)c(=O)c1C=NC1CCCCC1	none
CC(=O)Nc1ccc(C(=O)OCC(=O)Nc2ccccc2Sc2ccccc2)cc1	none
N#Cc1c(-c2ccccc2)nc(-c2cccnc2)[nH]c1=O	none
CC1CC(C)CN(S(=O)(=O)c2ccc(C(=O)Nc3sccc3C(N)=O)cc2)C1 (stereo not given)	MC4R ag barr 13.5 | MC4R barr conf 13.6 | MOR DOR agonist inactive
Cc1ccc(CC2S/C(=N/c3ccccn3)NC2=O)cc1 (stereo not given)	MC4R ag barr 14.4 | MC4R barr conf inactive | MOR DOR agonist inactive
CCCc1cnc(Nc2nc(C(N)Cc3ccc(C(F)(F)F)cc3)cs2)nc1 (stereo not given)	MC4R ag barr 14.6 (no result: AI-2 QS modul, NTR1 ag) | MC4R barr conf 13.6 | MOR DOR agonist inactive
CCOc1ccc(NC(=O)CSc2nc(-c3cccs3)cc(C(F)(F)F)n2)c([N+](=O)[O-])c1	MC4R ag barr 16 | MC4R barr conf 26 | MOR DOR agonist inactive
O=c1[nH]c(SCc2ccc(OC(F)(F)F)cc2)nc2c1CCC2	none (no result: AI-2 QS modul, NTR1 ag)
Cc1ccc(C)c(NC(=O)C2(C)CCCN2C(=O)C(C)C)c1 (stereo not given)	none (no result: AI-2 QS modul, NTR1 ag)
Cc1ccc2nc(N(CCN(C)C)C(=O)/C=C/c3cccs3)sc2c1	MC4R ag barr 16 | MC4R barr conf inactive | MOR DOR agonist inactive
CCOC(=O)c1c(NC(=S)Nc2ccc(F)cc2)sc2c1CCC2	MC4R ag barr 11.2 | MC4R barr conf 8.5 | MOR DOR agonist inactive
COc1cc(OC)nc(Nc2nc(C(N)Cc3ccc(C(F)(F)F)cc3)cs2)n1 (stereo not given)	MC4R ag barr 29.2 (no result: AI-2 QS modul, NTR1 ag) | MC4R barr conf inactive | MOR DOR agonist inactive
COc1ccc(NC(=O)c2cccc3c(Br)cccc23)cc1	MC4R ag barr 11.6 | MC4R barr conf inactive | MOR DOR agonist inactive
Cc1ccc(COc2ccc(/C=N/NC(=O)c3nnn(-c4nonc4N)c3COc3ccc(F)cc3)cc2)cc1	none
Cc1cccc(N2CCN(C(=S)Nc3ccc4nc(N5CCN(C)CC5)cc(C)c4c3)CC2)c1C	MC4R ag barr 10.6 (no result: NTR1 ag) | MC4R barr conf 12.9 | MOR DOR agonist inactive
